Assay results taken from ChEMBL document CHEMBL1156693, “Novel N-(phosphonomethyl) glycine derivatives: Design, characterization and biological activity” (Eur J Med Chem, 2008).
Calls of active or inactive are those of the source. The rule behind the calls is not given here.

Tests used:
[1] = system: HL-60; experiment: Cytotoxicity against human HL60 cells after 72 hrs by MTT assay; type: functional, cell-based; conditions: HL-60, 72 h
Outline: (§1)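 Cells at 37 °C, 5% CO2; 293T in DMEM, others in RPMI 1640, both with 2 mM L-glutamine and 10% FCS. Seeded 10⁴ cells/well, 24 h preincubation, then compounds 0.195–200 µM (DMSO ≤1% final) for 72 h continuous. MTT added, 4 h, formazan dissolved in 5% formic acid-acidified DMSO, absorbance read; IC50 = concentration giving 50% survival decrease.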

[2] = system: Mus musculus; experiment: Clastogenic effect on C57BL mouse assessed as number of metaphase chromosomal centromere/centromeric fusion in bone marrow cells at 100 mg/kg, ip after 24 hrs; type: functional; conditions: route intraperitoneal
Outline: (§2)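 Inbred male and female C57Bl mice, groups of 3 males + 3 females, dosed i.p. (0.9% NaCl vehicle/negative control); mitomycin C 3.5 mg/kg positive control. Colchicine 40 mg/kg i.p. 1 h before femoral bone marrow harvest; hypotonic 0.075 M KCl 20 min at 37 °C, methanol-acetic acid fixation, Giemsa stain; ≥50 metaphases per animal scored; group mean ± SE.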

[3] = system: HD-MY-Z; experiment: Cytotoxicity against human HD-MY-Z cells after 72 hrs by MTT assay; type: functional, cell-based; outline: as §1
[4] = system: DOHH-2; experiment: Cytotoxicity against human DOHH2 cells after 72 hrs by MTT assay; type: functional, cell-based; conditions: DOHH-2, 72 h; outline: as §1
[5] = system: Mus musculus; experiment: Clastogenic effect on C57BL mouse assessed as number of metaphase chromosome telomere/telomeric fusion in bone marrow cells at 10 mg/kg, ip after 48 hrs; type: functional; conditions: route intraperitoneal; outline: as §2
[6] = system: LAMA-84; experiment: Cytotoxicity against human LAMA-84 cells after 72 hrs by MTT assay; type: functional, cell-based; conditions: LAMA-84, 72 h; outline: as §1
[7] = system: Mus musculus; experiment: Clastogenic effect on C57BL mouse assessed as number of metaphase chromosomal breaks in bone marrow cells at 10 mg/kg, ip after 24 hrs; type: functional; conditions: route intraperitoneal; outline: as §2
[8] = system: Mus musculus; experiment: Clastogenic effect on C57BL mouse assessed as number of metaphase chromosomal breaks in bone marrow cells at 100 mg/kg, ip after 48 hrs; type: functional; conditions: route intraperitoneal; outline: as §2
[9] = system: Mus musculus; experiment: Clastogenic effect on C57BL mouse assessed as mitotic index in bone marrow cells at 10 mg/kg, ip after 24 hrs; type: functional; conditions: route intraperitoneal
Outline: (§3)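 C57Bl mice (3 males + 3 females per group) given compound i.p.; saline controls. Colchicine 40 mg/kg i.p. 1 h before bone marrow harvest from femur; hypotonic KCl, fixed, Giemsa-stained slides. Mitotic index = dividing cells counted among 1500 cells per animal; per-animal values averaged as group mean ± SE.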

[10] = system: Mus musculus; experiment: Clastogenic effect on C57BL mouse assessed as number of metaphase chromosome telomere/telomeric fusion in bone marrow cells at 100 mg/kg, ip after 24 hrs; type: functional; conditions: route intraperitoneal; outline: as §2
[11] = system: Mus musculus; experiment: Clastogenic effect on C57BL mouse assessed as bone marrow cells with abberation at 10 mg/kg, ip after 48 hrs; type: functional; conditions: route intraperitoneal; outline: as §2
[12] = system: Mus musculus; experiment: Clastogenic effect on C57BL mouse assessed as bone marrow cells with abberation at 100 mg/kg, ip after 24 hrs; type: functional; conditions: route intraperitoneal; outline: as §2
[13] = system: Mus musculus; experiment: Clastogenic effect on C57BL mouse assessed as number of metaphase chromosome telomere/telomeric fusion in bone marrow cells at 100 mg/kg, ip after 48 hrs; type: functional; conditions: route intraperitoneal; outline: as §2
[14] = system: Mus musculus; experiment: Clastogenic effect on C57BL mouse assessed as number of metaphase chromosomal centromere/centromeric fusion in bone marrow cells at 100 mg/kg, ip after 48 hrs; type: functional; conditions: route intraperitoneal; outline: as §2
[15] = system: Mus musculus; experiment: Clastogenic effect on C57BL mouse assessed as number of metaphase chromosomal centromere/centromeric fusion in bone marrow cells at 10 mg/kg, ip after 24 hrs; type: functional; conditions: route intraperitoneal; outline: as §2
[16] = system: EJ; experiment: Cytotoxicity against human EJ cells after 72 hrs by MTT assay; type: functional, cell-based; outline: as §1
[17] = system: Mus musculus; experiment: Clastogenic effect on C57BL mouse assessed as number of metaphase chromosomal fragments in bone marrow cells at 10 mg/kg, ip after 24 hrs; type: functional; conditions: route intraperitoneal; outline: as §2
[18] = system: Mus musculus; experiment: Clastogenic effect on C57BL mouse assessed as mitotic index in bone marrow cells at 100 mg/kg, ip after 24 hrs; type: functional; conditions: route intraperitoneal; outline: as §3
[19] = system: Mus musculus; experiment: Clastogenic effect on C57BL mouse assessed as number of metaphase chromosomal breaks in bone marrow cells at 10 mg/kg, ip after 48 hrs; type: functional; conditions: route intraperitoneal; outline: as §2
[20] = system: Mus musculus; experiment: Clastogenic effect on C57BL mouse assessed as number of metaphase chromosome telomere/telomeric fusion in bone marrow cells at 10 mg/kg, ip after 24 hrs; type: functional; conditions: route intraperitoneal; outline: as §2
[21] = system: K562; experiment: Cytotoxicity against human K562 cells after 72 hrs by MTT assay; type: functional, cell-based; conditions: K562, 72 h; outline: as §1
[22] = system: Mus musculus; experiment: Clastogenic effect on C57BL mouse assessed as number of metaphase chromosomal fragments in bone marrow cells at 100 mg/kg, ip after 48 hrs; type: functional; conditions: route intraperitoneal; outline: as §2
[23] = system: Mus musculus; experiment: Clastogenic effect on C57BL mouse assessed as number of metaphase chromosomal breaks in bone marrow cells at 100 mg/kg, ip after 24 hrs; type: functional; conditions: route intraperitoneal; outline: as §2
[24] = system: Mus musculus; experiment: Clastogenic effect on C57BL mouse assessed as number of metaphase chromosomal centromere/centromeric fusion in bone marrow cells at 10 mg/kg, ip after 48 hrs; type: functional; conditions: route intraperitoneal; outline: as §2
[25] = system: Mus musculus; experiment: Clastogenic effect on C57BL mouse assessed as bone marrow cells with abberation at 10 mg/kg, ip after 24 hrs; type: functional; conditions: route intraperitoneal; outline: as §2
[26] = system: Mus musculus; experiment: Clastogenic effect on C57BL mouse assessed as mitotic index in bone marrow cells at 100 mg/kg, ip after 48 hrs; type: functional; conditions: route intraperitoneal; outline: as §3
[27] = system: Mus musculus; experiment: Clastogenic effect on C57BL mouse assessed as number of metaphase chromosomal fragments in bone marrow cells at 10 mg/kg, ip after 48 hrs; type: functional; conditions: route intraperitoneal; outline: as §2
[28] = system: Mus musculus; experiment: Clastogenic effect on C57BL mouse assessed as mitotic index in bone marrow cells at 10 mg/kg, ip after 48 hrs; type: functional; conditions: route intraperitoneal; outline: as §3
[29] = system: Mus musculus; experiment: Clastogenic effect on C57BL mouse assessed as bone marrow cells with abberation at 100 mg/kg, ip after 48 hrs; type: functional; conditions: route intraperitoneal; outline: as §2
[30] = Cytotoxicity against human 293T after 72 hrs by MTT assay; type: cell-based; conditions: HEK-293T; outline: as §1
[31] = system: Mus musculus; experiment: Clastogenic effect on C57BL mouse assessed as number of metaphase chromosomal fragments in bone marrow cells at 100 mg/kg, ip after 24 hrs; type: functional; conditions: route intraperitoneal; outline: as §2
[32] = system: DOHH-2; experiment: Induction of apoptosis in human DOHH2 cells assessed as increase in histone-associated oligonucleotide level after 24 hrs by ELISA; type: functional, cell-based
Outline: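 DOHH-2 cells exposed 24 h to equitoxic compound concentrations versus untreated control; cytosolic fractions of 1 × 10⁴ cells used in sandwich ELISA (anti-histone capture, peroxidase-conjugated anti-DNA detection) for histone-associated DNA fragments, read at 405 nm; means ± SD of three independent experiments.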

| Compound | IC50 [1] | Activity [2] | IC50 [3] | IC50 [4] | Activity [5] | IC50 [6] | Activity [7] | Activity [8] | Activity [9] | Activity [10] | Activity [11] | Activity [12] | Activity [13] | Activity [14] | Activity [15] | IC50 [16] | Activity [17] | Activity [18] | Activity [19] | Activity [20] | also measured |
| --- | --- | --- | --- | --- | --- | --- | --- | --- | --- | --- | --- | --- | --- | --- | --- | --- | --- | --- | --- | --- | --- |
| COP(=O)(CNC1(C(=O)O)CCCCC1)OC | 136 µM | 20 | 164 µM | 84.2 µM | 0 | 98.6 µM | 4 | 14 | 7.27% | 0 | 5.33% | 8.34% | 0 | 12 | 11 | 116 µM | 0 | 7.15% | 6 | 0 | IC50 [21]: 128 µM; Activity [22]: 0; Activity [23]: 7; Activity [24]: 9; Activity [25]: 5.33%; Activity [26]: 9.23%; Activity [27]: 1; Activity [28]: 6.71%; Activity [29]: 7.42%; IC50 [30]: > 200 µM; Activity [31]: 1 |
| COP(=O)(CNC1(C(=O)O)CCCC1)OC | 157 µM | 10 | > 200 µM | 145 µM | 1 | 162 µM | 7 | 6 | 10.39% | 0 | 5.77% | 7% | 2 | 8 | 9 | > 200 µM | 1 | 10.97% | 6 | 0 | IC50 [21]: > 200 µM; Activity [22]: 0; Activity [23]: 8; Activity [24]: 13; Activity [25]: 4.85%; Activity [26]: 8.33%; Activity [27]: 0; Activity [28]: 10.66%; Activity [29]: 6.4%; IC50 [30]: > 200 µM; Activity [31]: 3 |
| COP(=O)(CNC1(C(=O)O)CCCCCCCCCCC1)OC | 41.4 µM | 11 | 67.3 µM | 20.1 µM | 0 | 67.3 µM | 4 | 6 | 11.13% | 0 | 5% | 4.29% | 2 | 11 | 11 | 111 µM | 2 | 11.82% | 2 | 0 | IC50 [21]: 47.1 µM; Activity [22]: 6; Activity [23]: 4; Activity [24]: 12; Activity [25]: 5.57%; Activity [26]: 12.82%; Activity [27]: 1; Activity [28]: 8.6%; Activity [29]: 10%; Activity [32]: Active; IC50 [30]: 159 µM; Activity [31]: 0 |
